Screening data from PubChem.
NF-kB expr up: activators of NF-kB expression in neurons, primary screen, cell-based, HTS | human neuronal cells, NF-kB reporter expression; active compounds read high | fold change at 12.5 µM | 190,000 compounds, 1.6% hits; in the data active = fold change above about 3.3
APP 5'UTR act: activators of APP 5'UTR luciferase reporter, primary screen, SH-SY5Y cells. activation, % at 2 µM. SH-SY5Y APP 5'UTR luciferase reporter, luminescence; zero percent = DMSO vehicle wells. 190,000 compounds, 1% hits;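 active = activation above a set limit, based on mean plus 3 SD of controls, cut at about 140% in these data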
STAT1 activator: STAT1 signaling activators, primary screen, cell-based, HTS, luciferase reporter; NIH 3T3 STAT1-luciferase reporter, IFN-gamma, luminescence; 100% = IFN-gamma alone, no compound; activation (% of control), % at 5.5 µM; 200,000 compounds, 2.6% hits; AID 932, 2007;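 active = activation above the screen-wide mean activation plus 3 SD, cut at about 130% in these data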;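 also: raw ratio to IFN-gamma control signal so 100% means no change and 0% no light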
SDO1 yeast rescue: growth rescue of sdo1-depleted yeast, primary screen, S. cerevisiae, bone marrow failure model; S. cerevisiae sdo1-depleted JHY4D growth rescue, OD600 30 h; active compounds read high; pdr5 snq2 efflux-pump mutant strain; z-score at 10 µM; 140,000 compounds, 0.21% hits; AID 817, 2007;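 active = z-score above 3 at both the 24 hr and the 30 hr optical density reads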;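 also: z-score against mean and SD of all compound wells on the same plate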
FLuc inh counter: firefly luciferase enzyme inhibitors, primary screen, artefact control for luciferase-based inhibitor screens, biochemical, luminescence, ATPLite; Luciferin 4-monooxygenase (Photinus pyralis), P08659; 10 min; inhibition, % at 10 µM; 200,000 compounds, 1.5% hits;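 active = inhibition above about 50% when tested at 10 µM, limit read from the data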
Target sequence (P08659 whole entry, looked up): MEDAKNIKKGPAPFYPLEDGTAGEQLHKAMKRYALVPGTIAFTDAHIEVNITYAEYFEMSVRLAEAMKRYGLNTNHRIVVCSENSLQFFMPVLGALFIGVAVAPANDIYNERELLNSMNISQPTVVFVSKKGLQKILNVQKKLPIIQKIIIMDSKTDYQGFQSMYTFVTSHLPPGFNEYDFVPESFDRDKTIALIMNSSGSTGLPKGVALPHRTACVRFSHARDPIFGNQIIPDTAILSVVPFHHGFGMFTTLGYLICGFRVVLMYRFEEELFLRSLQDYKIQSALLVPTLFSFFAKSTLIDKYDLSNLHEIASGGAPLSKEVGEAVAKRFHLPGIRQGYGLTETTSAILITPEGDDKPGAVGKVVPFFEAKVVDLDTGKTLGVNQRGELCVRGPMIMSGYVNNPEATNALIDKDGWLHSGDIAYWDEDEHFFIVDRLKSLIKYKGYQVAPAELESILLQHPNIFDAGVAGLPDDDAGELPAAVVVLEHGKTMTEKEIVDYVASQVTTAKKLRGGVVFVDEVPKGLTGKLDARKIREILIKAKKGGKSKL
FLuc act counter: FLuc activators, initial screening, artefact control for FLuc-dependent activation tests, biochemical, ATPlite luminescence | Luciferin 4-monooxygenase (Photinus pyralis), P08659 | ATPlite luciferase biochemical, 10 min; 0 = ATP-free wells, 1 = DMSO control | activation factor at 10 µM | 200,000 tested, under 10 active | AID 1027, 2008;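 active = luciferase activation factor, scaled between plate controls, of at least 2 with compound at 10 µM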
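Material: Luciferase/luciferin reagent mix | Doses: Test compounds dosed from 2 mM stocks in 100% DMSO | Timing: 10 min incubation after luciferase reagent addition, room temperature | Measured by: Luminescence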
Active calls of the source: *; · = no result given. An excerpt weighted towards active compounds, which were near 4.3% of everything screened.

SMILES	NF-kB expr up	APP 5'UTR act	STAT1 activator	SDO1 yeast rescue	FLuc inh counter	FLuc act counter
C=C(C)C1CC=C(C)/C(=N/NC(=O)c2cccs2)C1 (stereo unspecified)	3.2	63	129*	-0.52	43	0.6
Fc1cccc2sc(Nc3nc4c(F)cccc4s3)nc12	1	39	104	0.5	1	1
Cc1nc(Nc2ccc3c(c2)OCCO3)c2oc3ccccc3c2n1	0.47	15	110	-1.8	-4	1
COc1ccc(-c2cc3nc4c(c(=O)n3[nH]2)CCC4)cc1	2.6	12	122	1.5	52*	0.5
N#C/C(=C\c1cc([N+](=O)[O-])c(N2CCOCC2)cc1N1CCOCC1)c1nc2ccccc2[nH]1	0.46	-4	107	0.62	-5	1
CCOc1ccc(N2Cc3ncccc3C2=O)cc1	1.9	83	140*	0.09	38	0.6
COc1cccc(Cn2cc(C(=O)NCCN(C)C)nn2)c1	1.4	14	103	·	-1	1
C=CCOc1ccc2nnc(C)n2n1	0.96	10	111	1.4	-10	1.1
Cc1ccsc1/C=N\NC(=O)Cn1nnc2ccccc21	1.9	0	90	-0.18	-5	1.1
O=C(Nc1ccc(Cl)c(Cl)c1)N1CC=CCC1	3.5*	56	127	-0.95	4	1
O=C(CCCC(=O)OCC(Cl)=C(Cl)Cl)Nc1ccc(F)cc1	1.1	5	89	0.2	-2	1
N=c1c(C(=O)NCc2ccccc2)cc2c(=O)n3ccccc3nc2n1Cc1ccco1	12*	16	99	0.14	-6	1.1
Cc1ccc(C(C)C)c(OCC(=O)Nc2ccc(Cl)cn2)c1	1.1	-1	76	1.4	-6	1.1
FC(F)(F)Oc1ccc(Nc2nc3ccccc3o2)cc1	1.9	77	134*	-1.7	5	1
O=[N+]([O-])c1ccc(C2CN=C(Nc3ccccc3)S2)cc1 (stereo unspecified)	1.6	9	108	·	-2	1
CCn1ccc(C(=O)Oc2ccc(C(C)C)cc2)n1	1.2	0	100	0.79	62*	0.4
O=c1[nH]c2cc3c(cc2cc1C(c1nnnn1CC1CCCO1)N1CCCCCC1)OCCO3 (stereo unspecified)	1	-8	98	0.62	-5	1.1
O=C(NC(=S)Nc1ccc2c(c1)OCCO2)c1ccc(F)cc1Cl	2	13	131*	-0.66	4	1
CC(C)CC(C(=O)NC(C)(C)C)N(CC1CCCO1)C(=O)c1snc(C(N)=O)c1N (stereo unspecified)	0.24	6	104	·	-3	1
c1ccc(OCc2nc(-c3ccccc3)no2)cc1	2.8	34	142*	-0.3	7	0.9
C=CCNC(=O)C1CC(=O)N(c2ccc(OCC(=O)NCc3ccccc3)cc2)C1 (stereo unspecified)	1.4	-6	94	0.12	-6	1.1
COC(=O)C(NS(C)(=O)=O)(c1c(C)[nH]c2ccccc12)C(F)(F)F (stereo unspecified)	1.7	8	104	1.1	-5	1
O=C1C(C=NC2CC2)=C(O)c2ccccc21	1.3	120	126	1.5	5	1
Cc1cccc2c1[nH]c1nc(N/N=C\c3ccco3)nnc12	1.1	12	106	1.2	2	1
CC1(C)CC(=O)C(C=Nc2ccc3c(c2)OCO3)=C(O)C1	1.6	20	132*	-0.31	13	0.9
SMILES	NF-kB expr up	APP 5'UTR act	STAT1 activator	SDO1 yeast rescue	FLuc inh counter	FLuc act counter
COCc1cc(C)nc(SCc2nc3ccccc3c(=O)[nH]2)c1C#N	1.3	8	112	·	-5	1.1
N#C/C(=C/c1ccc(N2CCOCC2)o1)c1nc2ccccc2[nH]1	2.8	158*	149*	-1.7	82*	0.2
Cc1cc(/C=C(/C#N)C(=O)Nc2ccccc2)c(C)n1-c1cccnc1	2	97	150*	-0.96	50*	0.5
O=C(Nc1ccc(NC(=O)c2ccco2)nc1)c1cccnc1	2.4	79	134*	0.71	62*	0.4
Cc1cccc(Nc2nc(-c3ccncc3)cs2)c1	0.67	51	130*	·	0	1
Cc1cc(C(=O)NNC(=S)NCC(C)C)cs1	1.2	15	94	0.73	-9	1.1
N#C/C(=C\c1ccc(N2CCOCC2)o1)C(=O)Nc1ccc(O)cc1	2.1	22	125	·	50*	0.5
Cc1cccc(C)c1NS(=O)(=O)c1ccc2c(c1)C(=O)c1ccccc1C2=O	1.3	·	110	-0.32	-3	1
CCOc1ccc(-c2cc(C(=O)N3CCN(c4ccccn4)CC3)c3ccccc3n2)cc1	1.3	36	116	-1.3	90*	0.1
Cc1ccc(C2=NNC(C(O)C(O)C(O)C(C)O)S2)cc1 (stereo unspecified)	1.8	21	121	-0.06	3	1
Fc1ccccc1NC(=S)N1CCC(c2ccccc2)C1 (stereo unspecified)	2.5	61	146*	·	15	0.8
O=C(Cc1ccccc1[N+](=O)[O-])NCc1ccc(Cl)cc1	1.9	36	113	0.51	9	0.9
Cc1cc(N2CCC(C)CC2)nc2cccc(O)c12	4.5*	39	102	0.94	3	1
CCCCC(=O)N/N=C/c1ccc(N2CCOCC2)c([N+](=O)[O-])c1	0.95	-1	96	-0.13	-5	1
Cc1cccc(C(=O)NNC(=O)c2ccco2)c1	1.2	28	101	-0.06	-2	1
O=C(O)c1cn(Cc2cccnc2)c(=O)c2ccccc12	0.98	9	91	·	-5	1.1
CC(C)N(C(=O)Cn1cc(SCC(N)=O)c2ccccc21)C(C)C	1.8	12	102	·	-4	1
Cc1nn(CCO)c2nc(-c3cccs3)cc(C(F)(F)F)c12	1.1	-4	106	-0.88	-4	1
COc1ccccc1C(=O)Nc1ccc2c(c1)OCCO2	3.5*	137*	140*	0.6	50	0.5
CSc1ccc(/C=N/Nc2cccc(C(=O)O)c2)cc1	18*	-8	41	·	57*	0.4
CSc1ccc(/C=N/Nc2nc(C)cc(=O)[nH]2)cc1	1.5	5	110	·	68*	0.3
Fc1cc(F)cc(NC(=S)N2CCC(c3ccccc3)C2)c1 (stereo unspecified)	2.1	66	141*	·	7	0.9
